In ChEMBL document CHEMBL3227967, “Quantitative structure-activity relationships in 1-aryl-2-(alkylamino)ethanol antimalarials” (J Med Chem, 1979):

system: Plasmodium berghei; test: Antimalarial activity against Plasmodium berghei; format: functional; conditions: not given

| SMILES | log(1/C) |
| --- | --- |
| CCCCN(CCCC)CC(O)c1cc(-c2ccc(Cl)cc2)nc2cc(Cl)c(OC)cc12 (stereo not given) | 3.87 |
| CCCCCCCN(CCCCCCC)CC(O)c1c(Br)c2ccccc2c2ccccc12 (stereo not given) | 3.33 |
| CCCCNCC(O)c1cc(-c2cccc(C(F)(F)F)c2)nc(C(F)(F)F)c1 (stereo not given) | 3.69 |
| OC(C[N+]12CCC(CC1)CC2)c1cc2ccc(Cl)cc2c2cc(Cl)ccc12 (stereo not given) | 2.98 |
| CCCCCCCN(CCCCCCC)CC(O)c1cc2ccc(F)cc2c2ccccc12 (stereo not given) | 2.32 |
| CCCCN(CCCC)CC(O)c1cc2ccccc2c2cc(C(F)(F)F)ccc12 (stereo not given) | 3.23 |
| OC(CC1CCCCN1)c1cc2cc(C(F)(F)F)cc(C(F)(F)F)c2c2ccccc12 (stereo not given) | 4.19 |
| CCCCCCCN(CCCCCCC)CC(O)c1cc2ccc(C(F)(F)F)cc2c2cc(Cl)ccc12 (stereo not given) | 2.9 |
| CCCCN(CCCC)CC(O)c1cc2c(Cl)cc(Cl)cc2c2cnccc12 (stereo not given) | 2.94 |
| CCCCCCCCN(CCCCCCCC)CC(O)c1cc(-c2ccc(OC)c(OC)c2)nc2ccc(Cl)cc12 (stereo not given) | 3.11 |
| CCCCCCCN(CCCCCCC)CC(O)c1cc2ccsc2c2cc(Br)ccc12 (stereo not given) | 2.68 |
| CCCCN(CCCC)CC(O)c1cc(C2(C)CCCC2)nc2c(Cl)cc(Cl)cc12 (stereo not given) | 2.66 |
| COc1ccc(-c2cc(C(O)CC3CCCCN3)c3cccc(C(F)(F)F)c3n2)cc1 (stereo not given) | 3.88 |
| CCCCCCCN(CCCCCCC)CC(O)c1cc(-c2ccc(Cl)c(Cl)c2)cc2cc(Cl)ccc12 (stereo not given) | 2.6 |
| CCCCCCN(CCCCCC)CC(O)c1cc(-c2ccc(F)cc2)nc(-c2ccc(F)cc2)c1 (stereo not given) | 2.58 |
| CCCCN(CCCC)CC(O)c1cc2ccccc2c2cccc(Cl)c12 (stereo not given) | 2.32 |
| FC(F)(F)c1cc(C2CCCCN2)c2ccc3ccccc3c2n1.OC(CC1CCCCN1)c1cc(C(F)(F)F)nc2c1ccc1ccccc12 (stereo not given) | 3.44 |
| CCCCCCN(CCCCCC)CC(O)c1cc(-c2ccc(OC)cc2)nc2cc(Cl)c(Cl)cc12 (stereo not given) | 3.35 |
| CCCCN(CCCC)CC(O)c1cc(-c2ccc(OC)cc2)nc2cc(OC)c(Cl)cc12 (stereo not given) | 2.71 |
| CCCCCCN(CCCCCC)CC(O)c1cc(-c2ccc(Cl)cc2)nc2cc(Cl)ccc12 (stereo not given) | 3.28 |
| OC(CC1CCCCN1)c1cc2cccc(C(F)(F)F)c2c2ccc(Cl)cc12 (stereo not given) | 3.66 |

| SMILES | log(1/C) |
| --- | --- |
| CCCCCCN(CCCCCC)CC(O)c1cccc2c1cc(Br)c1ccccc12 (stereo not given) | 2.77 |
| CCCCN(CCCC)CC(O)c1cc(C(=O)c2cccc(C(F)(F)F)c2)nc2c(C(F)(F)F)cc(Cl)cc12 (stereo not given) | 4.52 |
| CCCCN(CCCC)CC(O)c1cc2ccccc2c2ccc(Cl)cc12 (stereo not given) | 2.51 |
| CCCCN(CCCC)CC(O)c1cc2cc(Br)c(Br)cc2c2cc(Br)ccc12 (stereo not given) | 3.97 |
| CCCCN(CCCC)CCC(O)c1cc2ccc(C(F)(F)F)cc2c2cc(C(F)(F)F)ccc12 (stereo not given) | 4.03 |
| CCN(CC)CC(O)c1cc2c(Cl)cc(Cl)cc2c2cc(Cl)ccc12 (stereo not given) | 3.9 |
| CCCCCCN(CCCCCC)CC(O)c1cc(-c2ccc(Cl)cc2)nc2c(Cl)cc(Cl)cc12 (stereo not given) | 3.37 |
| OC(CNC1CCCCC1)c1cc2ccc(Cl)cc2c2cc(Cl)ccc12 (stereo not given) | 3.36 |
| OC(CC1CCCCN1)c1cc(-c2ccc(Cl)cc2)nc2c(C(F)(F)F)cccc12 (stereo not given) | 4.45 |
| CCCCCCCN(CCCCCCC)CC(O)c1cc2ccccc2c2cc(C(F)(F)F)ccc12 (stereo not given) | 3.56 |
| CCCCCCCN(CCCCCCC)CC(O)c1cc2c(Cl)cc(Cl)cc2c2ncccc12 (stereo not given) | 2.86 |
| CCCCN(CCCC)CC(O)c1cc(/C=C/c2ccc(C(F)(F)F)cc2)nc(/C=C/c2ccc(C(F)(F)F)cc2)c1 (stereo not given) | 3.82 |
| CCCN(CCC)CC(O)c1cc2ccc(C(F)(F)F)cc2c2cc(C(F)(F)F)ccc12 (stereo not given) | 3.92 |
| CCCCCCCN(CCCCCCC)CC(O)c1c2cccc(Cl)c2cc2c(Cl)cccc12 (stereo not given) | 3.92 |
| CN1CCN(CC(O)c2cc(-c3ccc(Cl)cc3)nc3c(Cl)cc(Cl)cc23)CC1 (stereo not given) | 3.81 |
| CCCCN(CCCC)CC(O)c1cc2ccc(C(F)(F)F)cc2c2cc(C(F)(F)F)ccc12 (stereo not given) | 4.1 |
| CCCCN(CCCC)CC(O)c1cc2ccc(Br)cc2c2cc(Cl)sc12 (stereo not given) | 3.43 |
| CCCCN(CCCC)CC(O)c1cc(Oc2cccc(C(C)(F)F)c2)nc2c(Cl)cc(Cl)cc12 (stereo not given) | 2.76 |
| CCCCCN(CCCCC)CC(O)c1cc2cc(Cl)ccc2c2cc(Cl)ccc12 (stereo not given) | 4.01 |
| CCCCN(CCCC)CC(O)c1cc(-c2ccc(OC)cc2)nc2cc(Cl)c(Cl)cc12 (stereo not given) | 3.63 |
| CCCCCCN(CCCCCC)CCC(O)c1cc2c(O)cccc2c2ccccc12 (stereo not given) | 2.52 |

| SMILES | log(1/C) |
| --- | --- |
| CCCCN(CCCC)CC(O)c1cc(C(=O)c2ccc(C(F)(F)F)cc2)nc2c(Cl)cc(Cl)cc12 (stereo not given) | 4.86 |
| CCCCN(CCCC)CC(O)c1cc(/C=C/c2ccc(C(F)(F)F)cc2)nc(C(=O)c2ccc(C(F)(F)F)cc2)c1 (stereo not given) | 3.91 |
| CCCCCCCN(CCCCCCC)CC(O)c1ccc(Cl)c2cc3cccc(Cl)c3cc12 (stereo not given) | 3.56 |
| CCCCN(CCCC)CC(O)c1ccnc2cc(C(F)(F)F)ccc12 (stereo not given) | 2.51 |
| CCCCN(CCCC)CC(O)c1cc(-c2ccc(Cl)cc2)cc2ccc(OC)cc12 (stereo not given) | 3.9 |
| OC(CC1CCCCN1)c1cc(C(F)(F)F)nc2c1cc(Cl)c1ccccc12 (stereo not given) | 3.43 |
| CN(C)CC(O)c1cc(-c2ccc(Cl)cc2)nc(-c2ccc(Cl)cc2)c1 (stereo not given) | 3.18 |
| CCCCN(CCCC)CC(O)c1cc(-c2cccc(C(F)(F)F)c2)nc(-c2ccc(Cl)c(Cl)c2)c1 (stereo not given) | 2.9 |
| CCCCN(CCCC)CC(O)c1cc2ccncc2c2c(Cl)cc(Cl)cc12 (stereo not given) | 2.57 |
| OC(CN1CCN(c2ccccc2)CC1)c1cc(-c2ccccc2)nc2c(Cl)cc(Cl)cc12 (stereo not given) | 2.66 |
| CN1CCCCC1CC(O)c1cc2ccccc2c2cc(Br)ccc12 (stereo not given) | 3.44 |
| OC(CC1CCCCN1)c1cc2c(Cl)cc(Cl)cc2c2ccccc12 (stereo not given) | 3.73 |
| CCCCCCCN(CCCCCCC)CCCC(O)c1cc2ccc(C(F)(F)F)cc2c2cc(C(F)(F)F)ccc12 (stereo not given) | 3.72 |
| CCCCCCCN(CCCCCCC)CC(O)c1cccc2cc3cccc(Cl)c3cc12 (stereo not given) | 2.36 |
| CCCCCCCN(CCCCCCC)CC(O)c1cc2c(Cl)cc(Cl)cc2c2sccc12 (stereo not given) | 2.89 |
| CCCCCN(CCCCC)CC(O)c1cc2ccc(Cl)c(Cl)c2c2cc(C(F)(F)F)ccc12 (stereo not given) | 4.26 |
| CCCCN(CCCC)CC(O)c1cc2ccc(I)cc2c2cc(C(F)(F)F)ccc12 (stereo not given) | 3.72 |
| CCCCN(CCCC)CC(O)c1cc(-c2ccc(Cl)cc2)nc2c(Cl)cc(Cl)cc12 (stereo not given) | 4.03 |
| CCN(CC)CC(O)c1cc2cc(Cl)ccc2c2cc(Cl)ccc12 (stereo not given) | 4.06 |
| CCCCCCCCN(CCCCCCCC)CC(O)c1cc2ccccc2c2ccccc12 (stereo not given) | 2.54 |

system: not listed separately; test: Lipophilicity, log P of the compound in 0.1 N HCl solution; format: physicochemical; conditions: 0.1 N HCl solution; read-out: logP
In short: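 Partition coefficients of the hydrochloride salts were measured from 0.1 N HCl solution unless a footnote says otherwise. Some entries were not measured. They were calculated by adding the Δlog P of the corresponding phenanthrene analogues to the measured log P of a reference hydrochloride.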

| logP | SMILES |
| --- | --- |
| 1.12 | OC(CC1CCCCN1)C1CC=Nc2c1cccc2C(F)(F)F (stereo not given) |
| 5.4 | CCCCCCN(CCCCCC)CC(O)c1cnc2cc(Cl)ccc2c1Cl (stereo not given) |
| 2.46 | CCCCN(CCCC)CC(O)c1cnc2cc(Cl)ccc2c1Cl (stereo not given) |
| 0.6 | O=C(O)CCNCC(O)c1cc2ccccc2c2ccccc12 (stereo not given) |
| 3.34 | OC(CC1CCNCC1)c1cc2ccc(C(F)(F)F)cc2c2cc(C(F)(F)F)ccc12 (stereo not given) |
| 3 | CCCCN(CCCC)CC(O)c1cc2ccccc2c2ccccc12 (stereo not given) |
| 0.94 | CCN(CC)CC(O)c1cc(-c2ccccc2)nc2ccccc12 (stereo not given) |

same assay, conditions: buffer

| logP | SMILES |
| --- | --- |
| 9.95 | CCCCCCCN(CCCCCCC)CC(O)c1cc(-c2ccc(Cl)c(Cl)c2)nc(-c2ccc(Cl)c(Cl)c2)c1 (stereo not given) |
